Experiments:
HepG2 = experiment: Cytotoxicity against human HepG2 cells after 48 hrs by; format: cell-based; details: HepG2, 48 h
How it was run: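 HepG2 cells in supplemented Eagle's MEM, 3000 cells/well, plated onto predispensed compounds. Incubated 48 h at 37 °C, 80% humidity, 5% CO2. Viability read by CellTiter-Glo luminescence.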

Trypanosoma cruzi [1] = experiment: Trypanocidal activity against epimastigote forms of Trypanosoma cruzi Y assessed as reduction in viable parasites after 11 days by Neubauer chamber counting method; format: functional, organism-based; details: 264 h
How it was run: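 Y-strain epimastigotes grown at 26 °C in LIT medium with 10% FBS, hemin, R9 and gentamycin. Seeded at 10^6 cells/well and exposed in triplicate to 1.23, 3.70, 11.11, 33.33 and 100 µg/mL inhibitor in DMSO. Incubated 11 days at 26 °C. Viable parasites counted in a Neubauer chamber against untreated culture. IC50 from non-linear regression; experiment run in duplicate.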

[2] = target: Cruzipain (Trypanosoma cruzi) (UniProt P25779); experiment: Inhibition of recombinant Trypanosoma cruzi cruzain using Z-Phe-Argaminomethylcoumarin as fluorogenic substrate preincubated at 50 uM for 10 mins before substrate addition by fluorimetry
Sequence of Cruzipain (Trypanosoma cruzi) (P25779 123-467 limits assumed): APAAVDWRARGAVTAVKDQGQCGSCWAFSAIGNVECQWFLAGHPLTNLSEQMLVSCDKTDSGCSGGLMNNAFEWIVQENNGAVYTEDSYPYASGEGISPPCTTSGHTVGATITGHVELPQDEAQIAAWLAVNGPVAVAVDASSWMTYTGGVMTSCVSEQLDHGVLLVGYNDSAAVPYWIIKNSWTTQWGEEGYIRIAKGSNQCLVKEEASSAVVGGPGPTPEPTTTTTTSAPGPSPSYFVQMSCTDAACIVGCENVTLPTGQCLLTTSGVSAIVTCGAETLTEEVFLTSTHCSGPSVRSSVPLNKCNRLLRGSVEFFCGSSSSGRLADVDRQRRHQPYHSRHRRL
How it was run: (§1)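 Recombinant cruzain at 0.5 nM in 0.1 M sodium acetate pH 5.5 with 5 mM DTT and 0.01% Triton X-100. Compound pre-incubated with enzyme 10 min at a single screening concentration. […] Fluorescence followed 5 min at ex 340/em 440 nm. Activity relative to DMSO control; at least two independent experiments in triplicate.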

Trypanosoma cruzi [3] = experiment: Antitrypanosomal activity against trypomastigote forms of Trypanosoma cruzi Y infected in LLC-MK2 cells assessed as reduction in viable parasites after 24 hrs by Neubauer chamber counting method; format: functional, organism-based; details: LLC-MK2, 24 h
How it was run: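 Bloodstream trypomastigotes (Y strain) taken from supernatants of infected LLC-MK2 cells kept in RPMI-1640 with 10% FBS and gentamycin at 37 °C, 5% CO2. Plated at 4×10^5 cells/well with five concentrations of inhibitor in DMSO. Incubated 24 h at 37 °C, 5% CO2. Motile parasites counted in a Neubauer chamber. % inhibition taken against untreated cultures; IC50 from non-linear regression.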

[4] = target: Cruzipain (Trypanosoma cruzi) (UniProt P25779); experiment: Inhibition of recombinant Trypanosoma cruzi cruzain using Z-Phe-Argaminomethylcoumarin as fluorogenic substrate preincubated at 100 uM for 10 mins before substrate addition by fluorimetry; how it was run: as §1
Cruzipain = Cruzipain (Trypanosoma cruzi, UniProt P25779); experiment: Inhibition of recombinant Trypanosoma cruzi cruzain using Z-Phe-Argaminomethylcoumarin as fluorogenic substrate preincubated for 10 mins before substrate addition by fluorimetry
Sequence of Cruzipain (P25779 whole entry): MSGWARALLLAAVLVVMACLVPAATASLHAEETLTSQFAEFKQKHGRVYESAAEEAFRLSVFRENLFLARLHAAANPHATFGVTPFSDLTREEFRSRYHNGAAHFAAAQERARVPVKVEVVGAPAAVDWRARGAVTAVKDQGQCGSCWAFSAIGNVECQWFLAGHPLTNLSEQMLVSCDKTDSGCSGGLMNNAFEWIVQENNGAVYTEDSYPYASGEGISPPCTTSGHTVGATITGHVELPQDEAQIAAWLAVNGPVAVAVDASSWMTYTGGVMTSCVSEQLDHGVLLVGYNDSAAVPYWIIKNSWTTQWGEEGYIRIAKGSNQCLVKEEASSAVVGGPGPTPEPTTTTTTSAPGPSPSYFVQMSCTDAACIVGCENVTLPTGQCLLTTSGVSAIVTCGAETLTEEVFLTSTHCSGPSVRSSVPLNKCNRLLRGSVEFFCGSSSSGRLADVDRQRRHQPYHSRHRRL
How it was run: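 IC50 against recombinant cruzain (0.5 nM) in 0.1 M sodium acetate pH 5.5, 5 mM DTT, 0.01% Triton X-100. At least seven inhibitor concentrations, each pre-incubated 10 min with enzyme. Z-FR-AMC at 2.5 µM, fluorescence ex 340/em 440 nm followed 5 min. Two independent experiments in triplicate, normalized to DMSO control.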

[5] = target: Cruzipain (Trypanosoma cruzi) (UniProt P25779); experiment: Inhibition of recombinant Trypanosoma cruzi cruzain using Z-Phe-Argaminomethylcoumarin as fluorogenic substrate preincubated at 75 uM for 10 mins before substrate addition by fluorimetry; how it was run: as §1

Row | inhibition [2] [%] | IC50 (Trypanosoma cruzi [3]) [µM] | inhibition [4] [%] | IC50 (Cruzipain) [µM] | inhibition [5] [%] | SMILES | IC50 (HepG2) [µM] | IC50 (Trypanosoma cruzi [1]) [µM]
1 | 22 | 72.7 |  |  |  | Fc1ccc(-c2csc(N/N=C/c3ccccn3)n2)cc1 | 18.2 | 3.5
2 |  | 2.1 | 95 | 0.04 |  | COc1ccc(-c2csc(N/N=C(\C)c3ccccn3)n2)cc1 | 100 | 14.7
3 |  | 2.2 | 86 | 9.5 |  | Brc1ccc(-c2csc(N/N=C/c3ccccn3)n2)cc1 | 100 | 2.2
4 |  | 153 | 12 |  |  | O=[N+]([O-])c1ccc(-c2csc(N/N=C/c3ccccn3)n2)cc1 | 100 | 4.4
5 |  | 16.8 | 23 |  |  | Cc1ccc(-c2csc(N/N=C/c3ccccn3)n2)cc1 | 100 | 3.8
6 |  | 17.3 | 1 |  |  | N/C(S)=N/N=C/c1ccccn1 |  | 120
7 |  | 1.9 | 81 | 4.8 |  | C/C(=N\Nc1nc(-c2ccc(Cl)cc2Cl)cs1)c1ccccn1 | 100 | 14.9
8 |  | 74.2 | 85 | 1.3 |  | O=[N+]([O-])c1cccc(-c2csc(N/N=C/c3ccccn3)n2)c1 | 100 | 2.5
9 |  | 3.1 | 89 | 0.4 |  | C/C(=N\Nc1nc(-c2ccc(Cl)c(Cl)c2)cs1)c1ccccn1 | 100 | 5
10 |  | 3.9 |  |  | 10 | C/C(=N\Nc1nc(-c2cccc([N+](=O)[O-])c2)cs1)c1ccccn1 | 100 | 2.4
11 |  | 2.8 | 5 |  |  | C/C(=N\NC(N)=S)c1ccccn1 |  | 4.5
12 |  | 4.8 |  |  | 20 | COc1ccc(-c2csc(N/N=C/c3ccccn3)n2)cc1 | 100 | 5.6
13 |  | 2.1 | 3 |  |  | C(=N\Nc1nc(-c2ccc3ccccc3c2)cs1)/c1ccccn1 | 100 | 8.3
14 |  | 1.1 | 93 | 1.3 |  | C/C(=N\Nc1nc(-c2ccccc2)cs1)c1ccccn1 | 91.2 | 2.7
15 |  | 1.2 | 21 |  |  | Clc1ccc(-c2csc(N/N=C/c3ccccn3)n2)cc1Cl | 100 | 4
16 |  | 2.1 | -3 |  |  | C/C(=N/Nc1nc(-c2ccc(Cl)cc2)cs1)c1ccccn1 | 100 | 2.5
17 |  | 2.3 | 27 |  |  | C/C(=N\Nc1nc(-c2ccc(Br)cc2)c(C)s1)c1ccccn1 | 85.1 | 2.3
18 |  | 2.1 | -8 |  |  | C/C(=N\Nc1nc(-c2ccc(Br)cc2)cs1)c1ccccn1 | 100 | 2.1
19 |  | 3.8 | 89 | 0.3 |  | C/C(=N\Nc1nc(-c2ccc(F)cc2)cs1)c1ccccn1 | 91.2 | 2.8
20 |  | 3.8 |  |  | -1 | Clc1ccc(-c2csc(N/N=C/c3ccccn3)n2)cc1 | 100 | 3.8
21 |  | 2 | 94 | 0.01 |  | C/C(=N\Nc1nc(-c2ccc3ccccc3c2)cs1)c1ccccn1 | 100 | 4.1
22 |  | 5.4 |  |  | 9 | C(=N\Nc1nc(-c2ccccc2)cs1)/c1ccccn1 | 100 | 8.3
23 |  | 1.2 |  |  | 0 | Clc1ccc(-c2csc(N/N=C/c3ccccn3)n2)c(Cl)c1 | 100 | 4.8
24 |  | 1.7 | 90 | 0.4 |  | C/C(=N\Nc1nc(-c2ccc(C)cc2)cs1)c1ccccn1 | 100 | 2.5
25 |  | 2.6 | 10 |  |  | Cc1sc(N/N=C/c2ccccn2)nc1-c1ccc(Br)cc1 | 100 | 18.3
26 |  | 36.7 |  |  | 11 | C/C(=N\Nc1nc(-c2ccc([N+](=O)[O-])cc2)cs1)c1ccccn1 | 100 | 5.2

Reference: ChEMBL document CHEMBL3352772, “2-Pyridyl thiazoles as novel anti-Trypanosoma cruzi agents: structural design, synthesis and pharmacological evaluation” (Eur J Med Chem, 2014)
